pIC50, pKi: −log10 of the molar value. ≈ marks a conversion by molar mass, not a printed value. Calls of active or inactive are those of the source. No cut-off for these calls is given here.
Assays:
[1] = Cmax in rat at 10 mg/kg, po; format: ADME, organism-based; design: dose 10 mg/kg, route oral; conditions: in vivo
In short: (§1)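 Oral PK in the listed species. Vehicle 5:5:90 TPGS/EtOH/PEG300. An IV arm was dosed at 2 mg/kg.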

Rattus norvegicus [2] = assay: Inhibition of IL12/IL18-induced IFNgamma production in po dosed Lewis rat pretreated for 1 hr followed by IL12 stimulation for 1 hr and subsequent IL18 addition and measured after 3 hrs by ELISA; format: functional, organism-based
In short: (§2)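 Rats were dosed in 5:5:90 TPGS/EtOH/PEG300, challenged with IL-12 1 h later and with IL-18 a further hour later. Plasma was collected 5 h after dosing for IFNγ levels. Inhibition is relative to vehicle.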

Rattus norvegicus [3] = assay: Inhibition of IL12/IL18-induced IFNgamma production in Lewis rat at 10 mg/kg, po pretreated for 1 hr followed by IL12 stimulation for 1 hr and subsequent IL18 addition and measured after 3 hrs by ELISA relative to control; format: functional; in short: as §2
[4] = Clearance in rat at 10 mg/kg, po; format: ADME, organism-based; conditions: in vivo; in short: as §1
Rattus norvegicus [5] = assay: Antiarthritic activity in incomplete Freund's adjuvant-induced Lewis rat arthritis model assessed as reduction in paw volume at 5 to 10 mg/kg, po bid for 20 days by plethysmometric method; format: functional, organism-based
In short: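 Rat adjuvant arthritis. Adjuvant was given on day zero. Compound was dosed twice daily from day 0 to day 20 in 5:5:90 TPGS/EtOH/PEG300. Paw volume was measured periodically.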

[6] = AUC (0 to 24 hrs) in cynomolgus monkey at 10 mg/kg, po; format: ADME, organism-based, Macaca fascicularis; design: time < 24 hr, dose 10 mg/kg, route oral; conditions: in vivo; in short: as §1
[7] = Clearance in mouse at 2 mg/kg, iv; conditions: in vivo
[8] = AUC (0 to 24 hrs) in mouse at 10 mg/kg, po; format: ADME, organism-based; design: time < 24 hr, dose 10 mg/kg, route oral; conditions: in vivo; in short: as §1
[9] = AUC (0 to 24 hrs) in rat at 10 mg/kg, po; format: ADME, organism-based; design: time < 24 hr, dose 10 mg/kg, route oral; conditions: in vivo; in short: as §1
[10] = Oral bioavailability in rat at 10 mg/kg; format: ADME, organism-based; conditions: in vivo; in short: as §1
Rattus norvegicus [11] = assay: Inhibition of IL12/IL18-induced IFNgamma production in Lewis rat at 1 mg/kg, po pretreated for 1 hr followed by IL12 stimulation for 1 hr and subsequent IL18 addition and measured after 3 hrs by ELISA relative to control; format: functional; in short: as §2
[12] = Oral bioavailability in cynomolgus monkey at 10 mg/kg; format: ADME, organism-based, Macaca fascicularis; conditions: in vivo; in short: as §1
[13] = Clearance in cynomolgus monkey at 10 mg/kg, po; format: ADME, organism-based, Macaca fascicularis; conditions: in vivo; in short: as §1
[14] = AUC (0 to 24 hrs) in dog at 10 mg/kg, po; format: ADME, organism-based, Canis lupus familiaris; design: time < 24 hr, dose 10 mg/kg, route oral; conditions: in vivo; in short: as §1
[15] = Cmax in cynomolgus monkey at 10 mg/kg, po; format: ADME, organism-based, Macaca fascicularis; design: dose 10 mg/kg, route oral; conditions: in vivo; in short: as §1
[16] = Clearance in dog at 10 mg/kg, po; format: ADME, organism-based, Canis lupus familiaris; conditions: in vivo; in short: as §1
[17] = Cmax in dog at 10 mg/kg, po; format: ADME, organism-based, Canis lupus familiaris; design: dose 10 mg/kg, route oral; conditions: in vivo; in short: as §1
[18] = Oral bioavailability in mouse at 10 mg/kg; format: ADME, organism-based; conditions: in vivo; in short: as §1
[19] = Cmax in mouse at 10 mg/kg, po; format: ADME, organism-based; design: dose 10 mg/kg, route oral; conditions: in vivo; in short: as §1
[20] = Oral bioavailability in dog at 10 mg/kg; format: ADME, organism-based, Canis lupus familiaris; conditions: in vivo; in short: as §1
[21] = target: T1, Non-receptor tyrosine-protein kinase TYK2 (Homo sapiens, UniProt P29597); assay: Inhibition of fluorescein-labeled kinase tracer binding to His-TVMV-fused TYK2 JH2 domain (575 to 869 residues) (unknown origin) measured after 90 mins by HTRF assay
T1 sequence (P29597 whole entry, the tested form may be a part): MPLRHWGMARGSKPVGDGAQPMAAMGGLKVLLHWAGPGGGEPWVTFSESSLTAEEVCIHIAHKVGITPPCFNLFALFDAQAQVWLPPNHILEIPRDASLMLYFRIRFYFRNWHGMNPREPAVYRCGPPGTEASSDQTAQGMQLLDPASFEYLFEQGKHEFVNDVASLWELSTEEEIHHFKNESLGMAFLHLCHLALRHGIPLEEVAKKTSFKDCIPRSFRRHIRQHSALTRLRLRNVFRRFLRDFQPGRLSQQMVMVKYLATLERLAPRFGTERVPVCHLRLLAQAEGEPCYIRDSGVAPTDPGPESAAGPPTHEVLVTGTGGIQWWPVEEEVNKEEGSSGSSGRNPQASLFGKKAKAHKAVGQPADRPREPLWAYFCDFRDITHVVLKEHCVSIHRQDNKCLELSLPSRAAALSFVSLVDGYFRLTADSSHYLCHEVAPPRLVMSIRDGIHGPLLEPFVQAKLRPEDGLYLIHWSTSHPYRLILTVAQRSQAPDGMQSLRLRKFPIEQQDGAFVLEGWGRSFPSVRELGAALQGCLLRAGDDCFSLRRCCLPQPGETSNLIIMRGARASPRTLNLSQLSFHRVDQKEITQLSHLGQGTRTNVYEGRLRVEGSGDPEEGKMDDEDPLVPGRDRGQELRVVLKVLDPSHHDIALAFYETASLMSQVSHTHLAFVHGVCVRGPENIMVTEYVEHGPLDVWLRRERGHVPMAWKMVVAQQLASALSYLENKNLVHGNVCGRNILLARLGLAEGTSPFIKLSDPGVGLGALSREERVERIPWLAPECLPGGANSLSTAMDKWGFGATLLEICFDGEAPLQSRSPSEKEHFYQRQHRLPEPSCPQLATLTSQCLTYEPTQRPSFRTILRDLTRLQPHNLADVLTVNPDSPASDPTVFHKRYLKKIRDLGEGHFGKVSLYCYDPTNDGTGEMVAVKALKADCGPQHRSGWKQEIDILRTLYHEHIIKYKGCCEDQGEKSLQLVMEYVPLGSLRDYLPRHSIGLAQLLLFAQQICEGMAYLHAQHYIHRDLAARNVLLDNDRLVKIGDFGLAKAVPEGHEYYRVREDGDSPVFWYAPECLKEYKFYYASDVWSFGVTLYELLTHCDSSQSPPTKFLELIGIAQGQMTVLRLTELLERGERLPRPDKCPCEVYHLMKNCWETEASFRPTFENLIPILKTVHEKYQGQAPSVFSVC

[22] = target: T1, Non-receptor tyrosine-protein kinase TYK2; assay: Inhibition of TYK2 JH2 domain in IFNalpha/IL23-stimulated human Kit225 cells by luciferase reporter assay
[23] = target: T1, Non-receptor tyrosine-protein kinase TYK2; assay: Inhibition of TYK2 JH2 domain in human whole blood assessed as decrease in IFNalpha/IL2-induced STAT phosphorylation preincubated for 1 hr followed by IFNalpha/IL2 stimulation and measured after 15 mins by fluorescence assay; format: tissue-based
[24] = Stability in rat liver microsomes assessed as parent compound remaining; format: ADME, Microsome
In short: (§3)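 Compound was incubated 10 min with human, rat or mouse liver microsomes. Parent remaining is reported as percent.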

[25] = Aqueous solubility of the compound at pH 1; format: physicochemical; conditions: buffer
[26] = Stability in human liver microsomes assessed as parent compound remaining; format: ADME, Microsome; in short: as §3
[27] = Aqueous solubility of the compound at pH 6.5; format: physicochemical; conditions: buffer
[28] = Stability in mouse liver microsomes assessed as parent compound remaining; format: ADME, Microsome; in short: as §3
[29] = Permeability of the compound in human Caco2 cells; format: ADME, cell-based; conditions: Caco-2, read-out: permeability

Compound | pKi [21] | pIC50 [22] | pIC50 [23] | IC50 [23] | further results
CNc1cc(Nc2cccn(-c3ccccn3)c2=O)nn2c(C(=O)N[C@@H]3C[C@@H]3F)cnc12 | – | – | – | – | Cmax [1]: 9.4 µM; inhibition (Rattus norvegicus [2]): Dose-dependent effect; inhibition in vivo at 10 mg/kg (Rattus norvegicus [3]): 77%; CL/F [4]: 7.8 mL/min/kg; Activity (Rattus norvegicus [5]): Active; AUC(0-t) at 24 h [6]: 11 µM·h; clearance [7]: 16 mL/min/kg; AUC(0-t) at 24 h [8]: 19 µM·h; AUC(0-t) at 24 h [9]: 57 µM·h; bioavailability [10]: 114%; inhibition in vivo at 1 mg/kg (Rattus norvegicus [11]): 45%; bioavailability [12]: 46%; CL/F [13]: 17 mL/min/kg; AUC(0-t) at 24 h [14]: 8 µM·h; Cmax [15]: 1.8 µM; CL/F [16]: 25 mL/min/kg; Cmax [17]: 0.93 µM; bioavailability [18]: 86%; Cmax [19]: 15 µM; bioavailability [20]: 50%
CNc1cc(Nc2cccn(-c3cccc(F)n3)c2=O)nn2c(C(=O)NC3CC3)cnc12 | 9.66 | 7.15 | 6.43 | – | –
CNc1cc(Nc2cccn(-c3cc(C)n(C)n3)c2=O)nn2c(C(=O)N[C@@H]3C[C@@H]3F)cnc12 | 10.82 | 7.66 | 7.05 | – | –
CNc1cc(Nc2cccn(-c3ccc(C)nn3)c2=O)nn2c(C(=O)N[C@@H]3C[C@@H]3F)cnc12 | 10.74 | 7.39 | 7.20 | – | –
CNc1cc(Nc2cccn(-c3ccc(C#N)cc3)c2=O)nn2c(C(=O)NC3CC3)cnc12 | 9.70 | 7.05 | 6.57 | – | Stability [24]: 77%; solubility [25]: 2 µg/mL (≈ 4.54 µM); Stability [26]: 92%; solubility [27]: < 1 µg/mL; Stability [28]: 71%
CNc1cc(Nc2cccn(-c3ccccn3)c2=O)nn2c(C(=O)NCC(C)(C)CO)cnc12 | 9.54 | 7.08 | 6.55 | – | –
CNc1cc(Nc2cccn(-c3ccncc3)c2=O)nn2c(C(=O)NC3CC3)cnc12 | 9.54 | 6.83 | 6.46 | – | Papp [29]: 3.8 ×10⁻⁶ cm/s
CNc1cc(Nc2cccn(-c3ccc(C)nn3)c2=O)nn2c(C(=O)NC3CC3)cnc12 | 10.04 | 6.83 | 6.61 | – | –
CNc1cc(Nc2cccn(-c3ccc(F)cn3)c2=O)nn2c(C(=O)N[C@@H]3C[C@@H]3F)cnc12 | 10.46 | 7.59 | 7.07 | – | –
CNc1cc(Nc2cccn(-c3ncc(F)cn3)c2=O)nn2c(C(=O)NC3CC3)cnc12 | 9.42 | 6.63 | 6.33 | – | –
CNc1cc(Nc2cccn(-c3ccc(F)cn3)c2=O)nn2c(C(=O)NC3CC3)cnc12 | 9.82 | 7.00 | 6.63 | – | –
CNc1cc(Nc2cccn(-c3ncccc3F)c2=O)nn2c(C(=O)NC3CC3)cnc12 | 9.92 | 7.21 | 6.50 | – | Papp [29]: 5.9 ×10⁻⁶ cm/s
CNc1cc(Nc2cccn(-c3ccccn3)c2=O)nn2c(C(=O)NC3CC3)cnc12 | 9.47 | 7.03 | 6.40 to 6.42 | – | Papp [29]: 16.9 ×10⁻⁶ cm/s
CNc1cc(Nc2cccn(-c3cc(C)n(C)n3)c2=O)nn2c(C(=O)NC3CC3)cnc12 | 9.32 | 6.87 | 6.47 | – | Papp [29]: 14.2 ×10⁻⁶ cm/s
CNc1cc(Nc2cccn(-c3ccccn3)c2=O)nn2c(C(=O)NC(C)C)cnc12 | 9.89 | 6.82 | 6.12 | – | –
CNc1cc(Nc2cccn(-c3ccccn3)c2=O)nn2c(C(=O)NC3CCC3)cnc12 | 9.59 | 7.22 | 6.42 | – | –
CNc1cc(Nc2cccn(-c3cccc(F)n3)c2=O)nn2c(C(=O)N[C@@H]3C[C@@H]3F)cnc12 | 10.62 | 7.92 | 6.87 | – | –
CNc1cc(Nc2cccn(C3CC3)c2=O)nn2c(C(=O)NC3CC3)cnc12 | 9.48 | 6.88 | 6.09 | – | Stability [24]: 71%; Stability [26]: 88%; Stability [28]: 39%
CNc1cc(Nc2cccn(C)c2=O)nn2c(C(=O)NC3CC3)cnc12 | 9.13 | 6.21 | – | Nd(Insoluble) | Stability [24]: 63%; Stability [26]: 56%; Stability [28]: 10%
CNc1cc(Nc2cccn(-c3ccc(C(C)(C)O)cc3)c2=O)nn2c(C(=O)NC3CC3)cnc12 | 10.15 | 6.95 | 6.09 | – | –

Source: ChEMBL document CHEMBL4400582, “Identification of Imidazo[1,2-b]pyridazine Derivatives as Potent, Selective, and Orally Active Tyk2 JH2 Inhibitors” (ACS Med Chem Lett, 2019)
